Laboratory results taken from ChEMBL document CHEMBL3526018, “Metabolites of PPI-2458, a selective, irreversible inhibitor of methionine aminopeptidase-2: structure determination and in vivo activity” (Drug Metab Dispos, 2013).
Active and inactive are the calls of the source. The rule behind the calls is not given here.

Experiments:
Rattus norvegicus [1] = experiment: Inhibition of MetAP2 level in Sprague-Dawley rat lung assessed as free enzyme level at 0.3 mg/kg, po by ELISA; type: functional, organism-based; parameters: dose 0.3 mg/kg
Procedure, shortened: (§1)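 Male Sprague-Dawley rats (200-225 g, n=3 per group) were dosed once IV at 0.3 mg/kg or PO at 0.3 or 3.0 mg/kg, in 11% HPCD in water. Blood, liver, lung, thymus and pooled non-mesenteric lymph nodes were taken at ~24 h and lysed or homogenized with NP-40. Free MetAP2 was measured by ELISA and expressed as % of vehicle.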

Rattus norvegicus [2] = experiment: Inhibition of MetAP2 level in Sprague-Dawley rat lymph nodes assessed as free enzyme level at 0.3 mg/kg, po by ELISA; type: functional, organism-based; parameters: dose 0.3 mg/kg; procedure, shortened: as §1
Rattus norvegicus [3] = experiment: Inhibition of MetAP2 level in Sprague-Dawley rat thymus assessed as free enzyme level at 0.3 mg/kg, po by ELISA; type: functional, organism-based; parameters: dose 0.3 mg/kg; procedure, shortened: as §1
CYP3A4 (Homo sapiens) [4] = experiment: Activity of human recombinant CYP3A4 assessed as ((3R,4S,5S,6R)-4-((2R,3R)-3-(((S)-3,3-dimethyloxiran-2-yl)methyl)-2-methyloxiran-2-yl)-5-methoxy-1-oxaspiro[2.5]octan-6-yl ((R)-1-amino-3-methyl-1-oxobutan-2-yl)carbamate) formation per pmol of enzyme
Cytochrome P450 3A4 = Cytochrome P450 3A4 (Homo sapiens, UniProt P08684); experiment: Inhibition of CYP3A4 activity in human liver microsomes using nifedipine as a substrate by LC/MS analysis; type: ADME
CYP3A5 (Homo sapiens) [5] = experiment: Activity of human recombinant CYP3A5 assessed as ((3R,4S,5S,6R)-4-((2R,3R)-3-(((R)-3,3-dimethyloxiran-2-yl)methyl)-2-methyloxiran-2-yl)-5-methoxy-1-oxaspiro[2.5]octan-6-yl ((R)-1-amino-3-methyl-1-oxobutan-2-yl)carbamate) formation per pmol of enzyme
CYP3A5 (Homo sapiens) [6] = experiment: Activity of human recombinant CYP3A5 assessed as ((3R,4S,5S,6R)-5-methoxy-4-((2R,3R)-2-methyl-3-(3-methylbut-2-en-1-yl)oxiran-2-yl)-1-oxaspiro[2.5]octan-6-yl ((R)-1-amino-3-hydroxy-3-methyl-1-oxobutan-2-yl)carbamate) formation; conditions: recombinant enzyme
Rattus norvegicus [7] = experiment: Inhibition of MetAP2 level in Sprague-Dawley rat lymph nodes assessed as free enzyme level at 3 mg/kg, po by ELISA; type: functional, organism-based; parameters: dose 3 mg/kg; procedure, shortened: as §1
CYP3A4 (Homo sapiens) [8] = experiment: Ratio of Vmax to Km for human recombinant CYP3A4 assessed as ((3R,4S,5S,6R)-4-((2R,3R)-3-((E)-4-hydroxy-3-methylbut-2-en-1-yl)-2-methyloxiran-2-yl)-5-methoxy-1-oxaspiro[2.5]octan-6-yl((R)-1-amino-3-methyl-1-oxobutan-2-yl)carbamate) formation; conditions: recombinant enzyme
Rattus norvegicus [9] = experiment: Inhibition of MetAP2 level in Sprague-Dawley rat lung assessed as free enzyme level at 0.3 mg/kg, iv by ELISA; type: functional, organism-based; parameters: dose 0.3 mg/kg; procedure, shortened: as §1
CYP3A5 (Homo sapiens) [10] = experiment: Ratio of Vmax to Km for human recombinant CYP3A5 assessed as ((3R,4S,5S,6R)-4-((2R,3R)-3-(((S)-3,3-dimethyloxiran-2-yl)methyl)-2-methyloxiran-2-yl)-5-methoxy-1-oxaspiro[2.5]octan-6-yl ((R)-1-amino-3-methyl-1-oxobutan-2-yl)carbamate) formation; conditions: recombinant enzyme
Rattus norvegicus [11] = experiment: Inhibition of MetAP2 level in Sprague-Dawley rat whole blood assessed as free enzyme level at 0.3 mg/kg, iv by ELISA; type: functional, organism-based; parameters: dose 0.3 mg/kg; procedure, shortened: as §1
[12] = target: Methionine aminopeptidase 2 (Homo sapiens) (UniProt P50579); experiment: Inhibition of human MetAP2 assessed as remaining enzyme activity after 8 hrs; parameters: concentration or dose not given beside the values
Procedure, shortened: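 The hMetAP2 assay follows the fraction of active enzyme remaining during an 8 h incubation with inhibitor, relative to an enzyme-only control.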

Liver microsome [13] = experiment: Metabolic stability in dog liver microsomes assessed as retention time of ((3R,4S,5S,6R)-4-((2R,3R)-3-((E)-4-hydroxy-3-methylbut-2-en-1-yl)-2-methyloxiran-2-yl)-5-methoxy-1-oxaspiro[2.5]octan-6-yl((R)-1-amino-3-methyl-1-oxobutan-2-yl)carbamate) at 5 mM by LC/MS analysis; type: ADME, Canis lupus familiaris; conditions: 5000 µM
Rattus norvegicus [14] = experiment: Inhibition of MetAP2 level in Sprague-Dawley rat liver assessed as free enzyme level at 0.3 mg/kg, iv by ELISA; type: functional, organism-based; parameters: dose 0.3 mg/kg; procedure, shortened: as §1
CYP3A4 (Homo sapiens) [15] = experiment: Ratio of Vmax to Km for human recombinant CYP3A4 assessed as ((3R,4S,5S,6R)-4-((2R,3R)-3-(((S)-3,3-dimethyloxiran-2-yl)methyl)-2-methyloxiran-2-yl)-5-methoxy-1-oxaspiro[2.5]octan-6-yl ((R)-1-amino-3-methyl-1-oxobutan-2-yl)carbamate) formation; conditions: recombinant enzyme
CYP3A4 (Homo sapiens) [16] = experiment: Activity of human recombinant CYP3A4 assessed as ((3R,4S,5S,6R)-5-methoxy-4-((2R,3R)-2-methyl-3-(3-methylbut-2-en-1-yl)oxiran-2-yl)-1-oxaspiro[2.5]octan-6-yl ((R)-1-amino-3-hydroxy-3-methyl-1-oxobutan-2-yl)carbamate) formation per pmol of enzyme
[17] = Metabolic stability in monkey liver microsomes assessed as retention time of ((3R,4S,5S,6R)-4-((2R,3R)-3-(((R)-3,3-dimethyloxiran-2-yl)methyl)-2-methyloxiran-2-yl)-5-methoxy-1-oxaspiro[2.5]octan-6-yl ((R)-1-amino-3-methyl-1-oxobutan-2-yl)carbamate) at 5 mM by LC/MS analysis; type: ADME, Macaca mulatta; conditions: rhesus monkey, 5000 µM
Procedure, shortened: (§2)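 Liver microsomes (pooled male/female) in 100 mM KPO4 pH 7.4 with PPI-2458 (5 mM stock), pre-incubated 5 min at 37°C, then 10 mM NADPH added; 20 min at 37°C with shaking. Time-zero and no-NADPH controls. Quenched with CH3CN; supernatant dried and redissolved in water. Analysed by LC-MS, ESI+ full scan 300–800 amu, C18 column, 10→50% B gradient.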

Liver microsome [18] = experiment: Metabolic stability in human liver microsomes assessed as retention time of ((3R,4S,5S,6R)-4-((2R,3R)-3-(((R)-3,3-dimethyloxiran-2-yl)methyl)-2-methyloxiran-2-yl)-5-methoxy-1-oxaspiro[2.5]octan-6-yl ((R)-1-amino-3-methyl-1-oxobutan-2-yl)carbamate) at 5 mM by LC/MS analysis; type: ADME; conditions: 5000 µM
Liver = experiment: Metabolic stability in mouse liver microsomes assessed as retention time of ((3R,4S,5S,6R)-5-methoxy-4-((2R,3R)-2-methyl-3-(3-methylbut-2-en-1-yl)oxiran-2-yl)-1-oxaspiro[2.5]octan-6-yl ((R)-1-amino-3-hydroxy-3-methyl-1-oxobutan-2-yl)carbamate) at 5 mM by LC/MS analysis; type: ADME; conditions: 5000 µM; procedure, shortened: as §2

Chain of Cytochrome P450 3A4 (P08684 whole entry): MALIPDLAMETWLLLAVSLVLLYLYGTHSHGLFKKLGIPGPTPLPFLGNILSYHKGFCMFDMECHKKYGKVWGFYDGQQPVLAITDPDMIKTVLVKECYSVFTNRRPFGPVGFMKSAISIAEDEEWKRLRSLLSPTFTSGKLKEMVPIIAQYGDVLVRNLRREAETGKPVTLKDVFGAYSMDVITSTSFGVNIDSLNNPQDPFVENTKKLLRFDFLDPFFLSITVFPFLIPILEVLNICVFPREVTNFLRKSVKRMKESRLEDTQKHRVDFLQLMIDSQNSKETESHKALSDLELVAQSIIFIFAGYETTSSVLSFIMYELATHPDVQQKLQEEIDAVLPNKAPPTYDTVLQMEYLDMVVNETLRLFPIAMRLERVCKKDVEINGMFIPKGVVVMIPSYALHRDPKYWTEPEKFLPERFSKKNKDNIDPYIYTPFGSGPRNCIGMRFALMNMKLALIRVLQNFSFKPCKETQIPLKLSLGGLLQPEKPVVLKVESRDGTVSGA
Chain of Methionine aminopeptidase 2 (Homo sapiens) (P50579 2-478 limits assumed): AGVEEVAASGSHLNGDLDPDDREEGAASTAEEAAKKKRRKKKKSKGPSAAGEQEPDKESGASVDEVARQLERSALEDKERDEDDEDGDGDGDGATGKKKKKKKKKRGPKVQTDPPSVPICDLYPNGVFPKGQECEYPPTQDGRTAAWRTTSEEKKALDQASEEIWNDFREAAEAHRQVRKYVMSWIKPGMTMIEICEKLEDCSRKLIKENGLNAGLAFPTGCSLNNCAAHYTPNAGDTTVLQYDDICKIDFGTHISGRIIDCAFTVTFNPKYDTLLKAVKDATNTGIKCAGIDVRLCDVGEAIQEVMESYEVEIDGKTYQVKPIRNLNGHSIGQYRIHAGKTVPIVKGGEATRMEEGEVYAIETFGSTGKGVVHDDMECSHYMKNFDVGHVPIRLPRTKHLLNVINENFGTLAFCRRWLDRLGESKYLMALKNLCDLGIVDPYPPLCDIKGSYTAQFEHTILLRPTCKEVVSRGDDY

Vmax (CYP3A4 (Homo sapiens) [4]): 2.97 pmol/min
Ki (Cytochrome P450 3A4): 403 µM
Vmax (CYP3A5 (Homo sapiens) [5]): 2.86 pmol/min
Km (CYP3A5 (Homo sapiens) [6]): 17 µM
Vmax/Km (CYP3A4 (Homo sapiens) [8]): 0.09 µL/min
Vmax/Km (CYP3A5 (Homo sapiens) [10]): 0.09 µL/min
Activity [12]: 2.8%
Drug metabolism (Liver microsome [13]): metabolite_detected
Vmax/Km (CYP3A4 (Homo sapiens) [15]): 0.19 µL/min
Vmax (CYP3A4 (Homo sapiens) [16]): 0.51 pmol/min
Drug metabolism [17]: metabolite_detected
Drug metabolism (Liver microsome [18]): metabolite_detected
Drug metabolism (Liver): metabolite_detected
Compound: CO[C@@H]1[C@H](OC(=O)N[C@@H](C(N)=O)C(C)C)CC[C@]2(CO2)[C@H]1[C@@]1(C)O[C@@H]1CC=C(C)C [PPI-2458]
inhibition (Rattus norvegicus [1]): Active
inhibition (Rattus norvegicus [2]): Active
inhibition (Rattus norvegicus [3]): Active
inhibition (Rattus norvegicus [7]): Active
inhibition (Rattus norvegicus [9]): Active
inhibition (Rattus norvegicus [11]): Active
inhibition (Rattus norvegicus [14]): Active
